Measurements reported in ChEMBL document CHEMBL1153035, “Desmethoxymajusculamide C, a cyanobacterial depsipeptide with potent cytotoxicity in both cyclic and ring-opened forms” (J Nat Prod, 2009).
Calls of active or inactive are those of the source. No cut-off for these calls is given here. Starred links: 1 amine or outer side, 2 acyl side, 3 side chain; linkers in the order of their positions; H or OH if unused. Non-standard residues stand in square brackets, D forms with d. Residues, ends and D or L forms follow the SMILES beside them. *: point of attachment. X1 = CC[C@H](C)[C@H](OC(=O)[C@@H](C)[C@@H](CC)N[*:1])C(=O)[*:2]; Pentanoyl(2S-OH,3S-Me) = CC[C@H](C)[C@H](O)C(=O)*; X2 = C[C@H](N[*:1])C(=O)C(C)(C)C(=O)[*:2]; NMeF = CN[C@@H](Cc1ccccc1)C(=O)O; NMeI = CC[C@H](C)[C@H](NC)C(=O)O; X3 = CC[C@@H](N*)[C@H](C)C(=O)O; NMeV = CN[C@H](C(=O)O)C(C)C

What was measured:
HCT-116 [1] = assay: Selectivity ratio, IC50 for human H460 cells to IC50 for human HCT116 cells; type: functional
HCT-116 [2] = assay: Cytotoxicity against human HCT116 cells after 120 hrs; conditions: HCT-116, 120 h
[3] = Selectivity ratio, IC50 for […] cells to IC50 for human HCT116 cells; type: functional
MDA-MB-435 [4] = assay: Cytotoxicity against human MDA-MB-435 cells after 24 hrs; type: functional, cell-based; conditions: MDA-MB-435, 24 h
A10 = assay: Effect on actin cytoskeleton in rat A10 cells assessed as loss of F-actin filament at 52 nM by TRITC-phalloidin staining; type: functional, cell-based
Summary of the method: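 A-10 cells on glass coverslips in BME + 10% fetal calf serum, exposed 24 h, then fixed with 3% paraformaldehyde, permeabilized with 0.2% Triton X-100, and reduced with NaBH4. Stained 45 min with 100 nM TRITC-phalloidin plus DAPI. F-actin examined by fluorescence microscopy against vehicle-treated control.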

[5] = Cytotoxicity against mouse Neuro2a cells after 24 hrs; type: functional, cell-based; conditions: N2a
MDA-MB-435 [6] = assay: Selectivity ratio, IC50 for human MDA-MB-435 cells to IC50 for human HCT116 cells; type: functional
NCI-H460 = assay: Cytotoxicity against human H460 cells after 24 hrs; type: functional, cell-based; conditions: NCI-H460, 24 h
HCT-116 [7] = assay: Antitumor activity against human HCT116 cells xenografted in SCID mouse at 0.62 mg/kg, iv daily for 5 days relative to control; type: functional, organism-based; design: dose 0.62 mg/kg
Summary of the method: (§1)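 HCT-116 tumor cells from tissue, 10^6 implanted subcutaneously into pooled SCID mice (>17 g, weights within 5 g), 5 per group. Starting 1 day after inoculation, bolus tail-vein iv daily for 5 days. Vehicle: DMSO stock diluted 1:1 with Cremophor-propylene glycol (40:60), then ≥10-fold with saline. Minimum %T/C reported; sacrifice at day 30.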

HCT-116 [8] = assay: Cytotoxicity against human HCT116 cells assessed as clonogenic concentration required for 10% surviving fraction after 7 days; type: functional
Summary of the method: (§2)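 HCT-116 cells seeded at 200 or 20,000 per 60 mm dish in RPMI + 10% FBS. Drug added at a final top concentration of 10 µg/mL (10.5 µM) with 10-fold dilutions, for 2 h or 24 h then replaced by drug-free medium, or left continuously (168 h). After 7 days, colonies stained with methylene blue; colonies of ≥50 cells counted and normalized to untreated control.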

HCT-116 [9] = assay: Antitumor activity against human HCT116 cells xenografted in SCID mouse assessed as tumor growth rate at 0.31 mg/kg, iv dosed daily for 5 days relative to control; type: functional, organism-based; design: dose 0.31 mg/kg; summary of the method: as §1
HCT-116 [10] = assay: Cytotoxicity against human HCT116 cells assessed as clonogenic concentration required for 10% surviving fraction after 24 hrs; type: functional; summary of the method: as §2
HCT-116 [11] = assay: Cytotoxicity against human HCT116 cells assessed as clonogenic concentration required for 10% surviving fraction after 2 hrs; type: functional; summary of the method: as §2
[12] = Toxicity in human HCT116 cells xenografted in SCID mouse assessed as maximum tolerated dose; type: organism-based, HCT-116; conditions: in vivo, read-out: Activity

Row | Structure (SMILES) | Ratio IC50 (HCT-116 [1]) | IC50 (HCT-116 [2]) [nM] | Ratio IC50 [3] | IC50 (MDA-MB-435 [4]) [nM] | Activity (A10) | IC50 [5] [nM] | Ratio IC50 (MDA-MB-435 [6]) | IC50 (NCI-H460) [nM] | Activity (HCT-116 [7]) | Activity (HCT-116 [8]) [nM] | Activity (HCT-116 [9]) | Activity (HCT-116 [10]) [µM] | Activity (HCT-116 [11]) [µM] | MTD [12] [mg/kg]
1 | CC[C@H](C)[C@H](O)C(=O)NCC(=O)N(C)[C@H](C(=O)NCC(=O)N(C)[C@H](C(=O)N(C)[C@@H](Cc1ccccc1)C(=O)N[C@@H](C)C(=O)C(C)(C)C(=O)N[C@@H](C)C(=O)N[C@H](CC)[C@H](C)C(=O)O)C(C)C)[C@@H](C)CC ({Pentanoyl(2S-OH,3S-Me)}-G[NMeI]G[NMeV][NMeF][X2]A-X3) | 5 | 16 | 10 | 230 | Active | > 1000 | 14 | 94 |  |  |  |  |  | 
2 | CC[C@H](C)[C@@H]1OC(=O)[C@@H](C)[C@@H](CC)NC(=O)[C@H](C)NC(=O)C(C)(C)C(=O)[C@H](C)NC(=O)[C@H](Cc2ccccc2)N(C)C(=O)[C@H](C(C)C)N(C)C(=O)CNC(=O)[C@H]([C@@H](C)CC)N(C)C(=O)CNC1=O [DESMETHOXYMAJUSCULAMIDE C] (cyclo(A[X1]G[NMeI]G[NMeV][NMeF][X2])) | 5 | 20 | 10 | 220 | Active | > 1000 | 11 | 63 | Active | 2.1 | Active | >10.5 | >10.5 | 2.5
